The source of these data is ChEMBL document CHEMBL3045217, “Factors affecting the synergy of thiabendazole, sodium bicarbonate, and heat to control postharvest green mold of citrus fruit” (J Agric Food Chem, 2008).

Series [1] deals with Penicillium digitatum. Put plainly: Fungicidal activity against Penicillium digitatum infected Valenica oranges assessed as fruit weight loss at 400 mg/L treated for 1 min at 40 degC postharvest at 20 hr after fungal conidial inoculation measured after 21 days of storage at 17 degC in presence of 1% SBC (water Rvb = 12.71%). The class given is functional.
Series [2] has as its system Fruit. Put plainly: Total drug residues in Citrus sinensis cvs. Salustiana (Salustiana oranges) fruit at 600 mg/L treated for 1 min at 20 degC postharvest measured after overnight incubation at 17 degC by GC analysis. The class given is ADME. The method, boiled down: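 'Salustiana' oranges were water-washed, dried, dipped, then dried overnight at 17 °C in the dark. Unextracted fruit were used for total residues. Peel from five oranges was frozen at -18 °C. 5 g homogenized peel was extracted with 10 mL ethyl acetate/hexane (1/1) plus 2 g NaCl, shaken 30 min, then 1 mL of organic layer was dried under N2, redissolved in acetone, and run by GC without cleanup. Results are on a whole-fruit basis.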

Series [3] relates to Fruit. Description: Drug residues in Citrus sinensis cvs. Valencia late (Valencia oranges) at 600 mg/L treated for 1 min at 20 degC postharvest measured immediately post-drug treatment in presence of 0.5% SBC by GC analysis. The class given is ADME. The method, boiled down:
(§1)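 'Valencia' oranges were dipped 1 min in TBZ at 600 mg/L (20 °C, ±0.5, 1 or 2% wt/vol SBC), 400 mg/L (40 °C, ±SBC) or 200 mg/L (50 °C, alone), then air-dried. They were sampled at 0, 10 and 20 days at 17 °C. Peel of five fruit was frozen, and 5 g of homogenate was extracted with ethyl acetate/hexane (1/1) plus NaCl. The extract was dried under N2, taken up in acetone and analysed by GC. Results are mg/kg on a whole-fruit basis.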

In series [4] the test system is Penicillium digitatum. Put plainly: Fungicidal activity against TBZ-resistant Penicillium digitatum infected Nova mandarins assessed as postharvest green mold incidence at 400 mg/L treated for 1 min at 40 degC at 20 hr after fungal conidial inoculation measured after 5 days of storage at 20 degC (water Rvb = 96.7%). The class given is functional.
Series [5] concerns Fruit. Description: Drug residues in Citrus sinensis cvs. Valencia late (Valencia oranges) at 400 mg/L treated for 1 min at 40 degC postharvest measured immediately post-drug treatment in presence of 1% SBC by GC analysis. The class given is ADME. The method in brief:
as §1

Series [6] relates to Penicillium digitatum. Put plainly: Fungicidal activity against Penicillium digitatum infected Valenica oranges assessed as fruit weight loss at 600 mg/L treated for 1 min at 20 degC postharvest at 20 hr after fungal conidial inoculation measured after 7 days of storage at 17 degC in presence of 0.5% SBC (water Rvb = 3.90%). The class given is functional.
In series [7] the test system is Fruit. Put plainly: Drug residues in Citrus sinensis cvs. Valencia late (Valencia oranges) at 600 mg/L treated for 1 min at 20 degC postharvest measured immediately post-drug treatment in presence of 1% SBC by GC analysis. The class given is ADME. The method, boiled down:
as §1

Series [8] deals with Fruit. Put plainly: Drug residues in Citrus sinensis cvs. Valencia late (Valencia oranges) at 600 mg/L treated for 1 min at 20 degC postharvest measured after 20 days of storage at 17 degC in presence of 2% SBC by GC analysis. The class given is ADME. The method, boiled down:
as §1

The test system of series [9] is Penicillium digitatum. Put plainly: Fungicidal activity against Penicillium digitatum infected Valenica oranges assessed as fruit weight loss at 600 mg/L treated for 1 min at 20 degC postharvest at 20 hr after fungal conidial inoculation measured after 7 days of storage at 17 degC in presence of 1% SBC (water Rvb = 3.89%). The class given is functional.
The subject of series [10] is Fruit. Description: Drug residues in Citrus sinensis cvs. Valencia late (Valencia oranges) at 400 mg/L treated for 1 min at 40 degC postharvest measured after 20 days of storage at 17 degC in presence of 2% SBC by GC analysis. The class given is ADME. The method in brief: as §1
Series [11] concerns Penicillium digitatum. Description: Fungicidal activity against Penicillium digitatum infected Valenica oranges assessed as fruit weight loss at 400 mg/L treated for 1 min at 40 degC postharvest at 20 hr after fungal conidial inoculation measured after 7 days of storage at 17 degC in presence of 0.5% SBC (water Rvb = 4.07%). The class given is functional.
Series [12] concerns Penicillium digitatum. Description: Fungicidal activity against Penicillium digitatum infected Valenica oranges assessed as fruit weight loss at 600 mg/L treated for 1 min at 20 degC postharvest at 20 hr after fungal conidial inoculation measured after 14 days of storage at 17 degC in presence of 2% SBC (water Rvb = 8.02%). The class given is functional.
In series [13] the test system is Fruit. Description: Drug residues in Citrus sinensis cvs. Valencia late (Valencia oranges) at 400 mg/L treated for 1 min at 40 degC postharvest measured after 10 days of storage at 17 degC in presence of 2% SBC by GC analysis. The class given is ADME. The method in brief: as §1
In series [14] the test system is Fruit. Put plainly: Drug residues in Citrus sinensis cvs. Valencia late (Valencia oranges) at 400 mg/L treated for 1 min at 40 degC postharvest measured after 20 days of storage at 17 degC in presence of 0.5% SBC by GC analysis. The class given is ADME. The method, boiled down:
as §1

Series [15] relates to Penicillium digitatum. Put plainly: Fungicidal activity against Penicillium digitatum infected Valenica oranges assessed as fruit weight loss at 600 mg/L treated for 1 min at 20 degC postharvest at 20 hr after fungal conidial inoculation measured after 14 days of storage at 17 degC (water Rvb = 5.62%). The class given is functional.
Series [16] deals with Penicillium digitatum. Description: Fungicidal activity against Penicillium digitatum infected Valenica oranges assessed as fruit weight loss at 600 mg/L treated for 1 min at 20 degC postharvest at 20 hr after fungal conidial inoculation measured after 21 days of storage at 17 degC in presence of 1% SBC (water Rvb = 11.20%). The class given is functional.
Another series deals with Inner fruit. Description: Drug residues in Citrus sinensis cvs. Salustiana (Salustiana oranges) inner fruit at 600 mg/L treated for 1 min at 20 degC postharvest measured after overnight incubation at 17 degC by GC analysis. The class given is ADME. The method in brief: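 'Salustiana' oranges were washed with water and air-dried. They were dipped 1 or 3 min in TBZ 600 mg/L at 20 or 50 °C, or 1 min in TBZ 600 mg/L plus 2% SBC at 20 °C, then dried overnight at 17 °C in the dark. Surface residue was taken by water extraction and wax residue by chloroform extraction. Inner residue was measured in fruit after both extractions. Extracts were dried under N2, taken up in acetone and analysed by GC. Values are mg/kg on a whole-fruit basis.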

Series [17] deals with Fruit. Description: Drug residues in Citrus sinensis cvs. Valencia late (Valencia oranges) at 600 mg/L treated for 1 min at 20 degC postharvest measured after 20 days of storage at 17 degC by GC analysis. The class given is ADME. The method in brief: as §1
In series [18] the test system is Penicillium digitatum. Put plainly: Fungicidal activity against TBZ-sensitive Penicillium digitatum infected Nova mandarins assessed as postharvest green mold incidence at 400 mg/L treated for 1 min at 40 degC at 20 hr after fungal conidial inoculation measured after 5 days of storage at 20 degC (water Rvb = 100%). The class given is functional. The method in brief:
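Fruit were surface-disinfected in 1 g/L hypochlorite for 30 s, rinsed, dried, then wounded twice equatorially (2 mm × 2 mm rod). Inoculation was a 1 min dip in P. digitatum conidia, 1 × 10^5 conidia/mL final. Fruit were held 20 h at 20 °C and 90% RH, dipped 1 min (SBC wt/vol), and air-dried. Storage was 20 °C, 90% RH. Decay incidence (% fruit with lesions) was scored at 5 d for mandarins and 7 d for oranges. Three replicates of 40 fruit were used; arcsin-transformed data were compared by LSD, p ≤ 0.05.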

SMILES strings stand for the structures.

On to `c1ccc2[nH]c(-c3cscn3)nc2c1` [THIABENDAZOLE], for which the Activity is 12.11% in the series with Penicillium digitatum [1]; 88.3% in the series with Penicillium digitatum [4]; 4.28% in the series with Penicillium digitatum [6]; 4.33% with Penicillium digitatum [9]; 4.23% in the series with Penicillium digitatum [11]; 9.38% in the series with Penicillium digitatum [12]. The Activity worked out at 6.33% in the series on Penicillium digitatum [15], 12.35% with Penicillium digitatum [16] and 1.7% in the series on Penicillium digitatum [18]. The Drug uptake in the series on Fruit [2] is 1.04 mg/kg; in the series on Fruit [3], 1.25 mg/kg; with Fruit [5], 0.75 mg/kg; with Fruit [7], 1.31 mg/kg; in the series with Fruit [8] it was 1.38 mg/kg; in the series on Fruit [10] it was 0.58 mg/kg. Besides, the Drug uptake in the series on Fruit [13] came to 0.65 mg/kg; in the series with Fruit [14] it was 0.79 mg/kg; with Inner fruit, 0.13 mg/kg; with Fruit [17], 1.54 mg/kg.
